NPY Y1 blocker – antagonists of human neuropeptide Y receptor Y1. P25929. HEK293-CNG Y1 cells, membrane potential fluorescence; NPY at EC95, then isoproterenol. inhibition, % at 3.6 µM. 200,000 tested, 1% active. AID 1040;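 active = inhibition above the campaign mean inhibition of all tested compounds plus 3 SD, cut at about 20% in these data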;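 note: 0% = DMSO wells given NPY plus isoproterenol and 100% = isoproterenol alone without NPY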
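Material: HEK293 Y1/CNG channel cell line | Also added: NPY (25 nM), isoproterenol (1 µM), Ro 20-1724 (25 µM) | Compound: One concentration, 3.6 µM, in 0.4% DMSO | Schedule: 3 h dye uptake, 1 h room-temperature compound, 45 min post-isoproterenol | Signal: Membrane-potential fluorescent dye readout | Read-out: % inhibition of NPY effect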
NPY2 pot ag – potentiators or agonists of human neuropeptide Y receptor Y2 | P49146 | cells expressing NPY-Y2, potentiator/agonist read-out | activation, % at 3.6 µM | 220,000 tested, 0.45% active | AID 1359; in the data active = activation above about 27%;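 note: cells stimulated with NPY near EC25 plus isoproterenol at EC100; 0% = vehicle plus submaximal agonist and 100% = vehicle plus saturating agonist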
Target sequence (P49146 whole entry, looked up): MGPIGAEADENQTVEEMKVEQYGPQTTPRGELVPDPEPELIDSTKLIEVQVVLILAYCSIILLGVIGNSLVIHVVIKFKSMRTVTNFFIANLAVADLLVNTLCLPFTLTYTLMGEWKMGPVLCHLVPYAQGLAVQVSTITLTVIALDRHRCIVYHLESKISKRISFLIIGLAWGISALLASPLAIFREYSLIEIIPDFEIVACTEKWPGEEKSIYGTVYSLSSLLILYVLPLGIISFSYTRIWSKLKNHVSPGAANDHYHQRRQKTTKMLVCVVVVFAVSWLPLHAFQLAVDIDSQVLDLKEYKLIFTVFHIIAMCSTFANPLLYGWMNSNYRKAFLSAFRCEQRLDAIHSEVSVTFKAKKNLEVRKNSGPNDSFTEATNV
WT yeast gro inh – growth inhibition of WT yeast, mitochondrial fusion screen; mitochondrial fusion phenotypic screen, WT strain; inhibition, % at 10 µM; 190,000 tested, 2.1% active; in the data active = inhibition above about 58%; tested in S. cerevisiae
RAM inhibit – inhibitors of the yeast RAM network; S. cerevisiae dse1pr::URA3 reporter, 5-FOA growth OD615, 2 d; analog-sensitive cbk1-as2 kinase mutant strain; AID 868; inhibition, % at 50 µM; 190,000 tested, 1.8% active;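 active = inhibition above a set limit, 3 SD over mean compound inhibition, cut at about 8.4% in these data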;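 note: 0% = DMSO-only wells with no growth and 100% = 10 µM 1-NA-PP1 full growth; inhibition rescues growth on 5-FOA so higher OD means more RAM inhibition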
NPY-Y1 PAM-ag – human NPY-Y1 potentiation or agonism, primary screen. P25929. NPY-Y1 expressing cells, potentiator/agonist activation. activation, % at 3.6 µM. 220,000 tested, 0.37% active. AID 1304; in the data active = activation above about 33%, passing the limit was not always enough;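 note: cells stimulated with NPY at EC10 then isoproterenol at EC100; 0% = low agonist plus stimulus and 100% = saturating agonist plus stimulus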
NPY Y2 blocker – antagonists of human neuropeptide Y receptor Y2; P49146; NPY-Y2 expressing cells, antagonist mode; inhibition, % at 2.7 µM; 140,000 tested, 0.99% active; in the data active = inhibition above about 17%;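 note: 0% = vehicle with agonist challenge and 100% = reference antagonist with challenge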
NPY-Y1 antag ct – counter-screen for NPY-Y2 antagonists: human NPY-Y1 antagonism | shares compounds with NPY Y2 blocker | cell-based NPY-Y1 antagonism counterscreen | inhibition, % at 3.6 µM | 710 tested, 19% active | AID 1256; in the data active = inhibition above about 20%;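 note: cells challenged with NPY then isoproterenol with cAMP sensed through a CNG channel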
NPY-Y2 ant conf – human NPY-Y2 antagonism, confirmation | HEK293 NPY-Y2 CNG channel, membrane potential fluorescence | shares compounds with NPY Y2 blocker | inhibition, % at 2.8 µM | 710 tested, 32% active;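 active = mean inhibition of triplicate wells above the hit cutoff set in the primary screen, cut at about 17% in these data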;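 note: 0% = DMSO with NPY challenge and 100% = BIIE0246 high control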
RAM efflux-def – restores 5-FOA growth of efflux-deficient yeast. shares compounds with RAM inhibit. S. cerevisiae efflux-deficient reporter strain, 5-FOA growth OD615, 2 days. max inhibition, %. 1,200 tested, under 10 active; call rule not given here;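 note: plate controls were vehicle for no effect and reference inhibitor for full effect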
* hit, by the source's call; x = not tested or not shown. This is a sample that favours compounds with a hit; in the whole collection about 4.9% have one here.

SMILES	NPY Y1 blocker	NPY2 pot ag	WT yeast gro inh	RAM inhibit	NPY-Y1 PAM-ag	NPY Y2 blocker	RAM efflux-def	others
CC1CCc2nc(NC(=O)CN3CCN(Cc4ccc5c(c4)OCO5)CC3)sc2C1 (configuration not stated)	11.3	-23.4	16.8	0.7	-10.4	5.6	x
CCC(C)Nc1nc(N)c([N+](=O)[O-])c(Nc2cc(OC)ccc2OC)n1 (configuration not stated)	x	-5.9	x	x	-0.5	x	x
CC(C)Oc1ccccc1OCCCCn1cnc2ccccc2c1=O	-1.6	-11.7	-12.5	13.8*	-3.0	x	2.2
C/C(=N\Nc1ccc(C#N)cc1[N+](=O)[O-])c1ccc(C)o1	x	-15.8	x	x	1.2	x	x
CC(=O)c1cc(CN2CCN(CCC(C)C)C(CCO)C2)cs1 (configuration not stated)	x	-16.2	x	x	20.8	x	x
COc1cccc(CNC(=O)CNC(=S)N(Cc2ccccc2)Cc2ccccc2F)c1	6.6	-13.9	71.6*	12.3*	-13.6	x	2.0
CCSC1=N/C(=C\c2ccc3c(c2)OCO3)C(=O)S1	-1.1	-1.1	-8.7	14.8*	-29.2	2.1	6.1
Cc1ccc(Cl)cc1N1CCN(C(=S)NCCc2ccccc2)CC1	7.7	10.5	66.2*	13.0*	3.6	x	2.8
O=C(OCC#CCSc1nnc(-c2cccc3ccccc23)o1)c1cccs1	-3.0	-11.6	12.4	14.5*	-20.1	8.6	2.1
Cc1cc(Cl)ccc1OCC(=O)N/N=C1\CCCc2ccccc21	4.8	-4.4	13.1	15.0*	-33.4	3.8	3.0
COc1ccc(C[C@H]2CN3C(=NC[C@@H]3C(C)C)N2CCNC(=O)CCC2CCCCC2)cc1	2.6	-2.9	-0.1	-0.4	-1.1	x	x
Cc1ccc(S(=O)(=O)N(CCC(=O)Nc2ccc(OC(F)(F)F)cc2)c2ccccc2)cc1	4.6	-0.6	41.5	16.0*	-2.1	4.9	2.1
N#Cc1ccc(-c2cccnc2)nc1SCc1ccc(Cl)c(Cl)c1	3.6	10.5	74.8*	13.3*	2.5	27.2*	11.1	NPY-Y1 antag ct=19.5;NPY-Y2 ant conf=21.3*
Clc1ccc(CSc2nnc(/C=C/c3ccccc3)o2)cc1	0.9	-8.6	7.7	12.7*	-18.9	18.1*	2.4	NPY-Y1 antag ct=24.1*;NPY-Y2 ant conf=21.0*
CCCCOC(=O)Nc1ccc(S(=O)(=O)Nc2nc(C)cc(C)n2)cc1	2.9	4.9	9.2	0.6	-13.1	1.3	x
Cn1nc(C(F)(F)F)c(/C=N/OC(=O)c2ccccc2)c1SCc1ccc(Cl)cc1	-0.1	-11.1	-7.4	12.1*	2.6	-0.1	3.8
COc1ccc(Sc2ncnc3onc(C)c23)cc1	7.1	2.0	5.4	1.4	-4.4	x	x
COC(=O)CC1=NN(c2ccc(OC)cc2)C(=O)/C1=C\c1ccc(Cl)cc1	0.9	-4.1	-0.1	4.0	19.8	0.3	x
CCCCCCCCNC(=O)c1cccnc1SCC(=O)Nc1ccccc1OC	0.8	7.5	18.6	11.7*	-3.9	9.6	1.4
O=C(NC1CCCCCCC1)NC1CCCCC1	6.9	-7.9	-3.5	1.3	9.2	0.2	x
Cc1ccc(C(=O)CSc2nnc(COc3cc(C)cc(C)c3)o2)cc1	6.8	0.7	0.6	12.3*	-5.5	21.2*	1.4	NPY-Y1 antag ct=13.4;NPY-Y2 ant conf=20.5*
O=C(CNC(=S)N(Cc1ccccc1)Cc1ccccc1F)NCc1ccc(Cl)cc1	-4.3	6.9	81.2*	16.4*	20.6	x	2.1
COc1cc(C2Nc3ccc4ncccc4c3C3=C2C(=O)CCC3)cc(OC)c1O (configuration not stated)	0.1	-2.4	17.6	0.1	-10.5	-2.4	x
COc1ccc(/C=C/C(=O)c2ccc(OC)cc2OC)c(OC)c1	-2.7	-29.5	20.0	13.7*	-16.6	x	2.0
COCC(C)n1c(SCc2ccc(OC)c(F)c2)nc2ccccc2c1=O (configuration not stated)	16.7	-24.7	73.5*	14.2*	-4.5	x	1.7
SMILES	NPY Y1 blocker	NPY2 pot ag	WT yeast gro inh	RAM inhibit	NPY-Y1 PAM-ag	NPY Y2 blocker	RAM efflux-def	others
Cc1ccc(C)c(NC(=O)Cc2coc3cc4c(cc23)CCC4)c1	1.2	2.5	-13.5	3.6	-4.6	6.8	x
COC(=O)c1cn(C(=O)c2ccccc2Cl)c2ccccc12	5.4	-24.4	26.6	1.8	-8.3	x	x
CCOC(=O)c1sc(-c2ccccc2)cc1NC(=O)c1ccc(S(=O)(=O)N(CCOC)CCOC)cc1	-4.4	-15.7	-17.8	18.2*	23.1	2.5	3.4
COC(=O)CCSc1cc([N+](=O)[O-])cc2c1c(C1OCCO1)nn2-c1ccccc1	-0.8	2.2	-4.1	13.6*	2.4	5.6	2.3
COc1cccc(C(=O)NN2c3ccccc3CCc3ccccc32)c1	6.4	5.2	-7.4	12.9*	-7.0	0.0	2.0
CCN1C(=O)C(NC(C)=O)c2cc(Br)ccc21 (configuration not stated)	12.6	6.2	-2.6	1.1	-15.3	8.9	x
CCC(Oc1ccc2c(=O)c(-c3ccccc3OC)coc2c1)C(=O)OCc1ccccc1 (configuration not stated)	1.5	-18.2	21.6	22.2*	-16.6	37.3*	2.4	NPY-Y1 antag ct=6.2;NPY-Y2 ant conf=65.8*
CCOCCCNC(=O)/C(C#N)=C/c1ccc(-c2ccc(S(=O)(=O)N3CCOCC3)cc2)o1	3.5	-5.0	9.5	12.3*	-14.7	1.8	3.4
CC1CCc2c(sc3nc(SCc4nc(-c5ccccc5)no4)n(C)c(=O)c23)C1 (configuration not stated)	x	x	17.7	x	x	x	x
N#Cc1nc(COc2cccc(Cl)c2)oc1N1CCN(c2ccccc2)CC1	7.9	-17.6	-11.1	16.1*	-20.0	25.1*	3.3	NPY-Y1 antag ct=15.2;NPY-Y2 ant conf=19.8*
COC(=O)c1ccccc1NC(=O)c1ccccc1SC	11.3	3.1	-16.4	0.7	-21.4	0.2	x
